Test results as given in PubChem BioAssay AID1235 (PCMD, 2008).
The whole screen tested about 62,000 compounds, of which about 50 (0.08%) were called active.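 The calls were made as follows: active = inhibition above 30% in each of the two pooled mixtures holding the compound, so the lower value exceeds 30%; inactive = the rest.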 The list comes from a sample in which actives are over-represented; it also holds similar structures and randomly drawn compounds.

Experiment: blockers of serum C3 deposition on LPS – biochemical, ELISA, human serum, orthogonally pooled compounds, primary screen (AID 1235);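 also: 0% = serum in Mg-EGTA without compound and 100% = EDTA serum blank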
Conditions: Human serum alternative complement pathway, LPS-coated ELISA, tested in compound mixtures, at 5 µM, active compounds read high
Procedure, shortened: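 Test system – human serum alternative complement pathway, C3 deposition on LPS-coated wells · Buffer or medium – diluted human serum in Mg2+-EGTA GVB++ · Compound dosing – 5 µM each compound, pools of ten, 50 µM per pool · Schedule – 1 h serum-compound exposure at 37 °C · Measured by – Anti-C3 ELISA, OD 450 nm · Read-out basis – percent inhibition of C3 deposition onto LPS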

inhibition, inactive:
COc1ccc(S(=O)(=O)N(CCCN2CCCC2=O)Cc2cc3c(C)ccc(C)c3[nH]c2=O)cc1 5.72%
Cc1ccc(-c2nnn(CC(=O)N(CCO)C(C(=O)NC(C)(C)C)c3ccncc3)n2)cc1 (centres undefined) 9.36%
COc1ccc(C2SCCN2S(=O)(=O)c2ccccc2)cc1OC (centres undefined) 21.6%
CCOC(=O)C1CCN(C(=O)C2CCN(S(=O)(=O)c3c(C)noc3C)CC2)CC1 -18.4%
COCCn1nnnc1C(c1ccccc1Cl)N1CCN(c2ccccc2OC)CC1 (centres undefined) 9.52%
CCNS(=O)(=O)c1ccc(NC(=O)Nc2cccc(C(F)(F)F)c2)cc1 12.9%
COC(=O)Nc1ccc(S(=O)(=O)N(C)CC(F)(F)C(F)F)cc1 13.5%
Cc1nn(-c2ccccc2)c2c1C(=O)NC(=O)C(C)(C)C2 5.83%
COc1ccc2c(Cl)c(-c3nnco3)sc2c1 9.28%
COc1ccc(CCNC(=O)c2ccco2)cc1 3.87%
Cc1cc(=O)n2nc(N3CCCC3C(=O)NCCCN3CC(C)CC(C)C3)sc2n1 (centres undefined) 20.4%
COCCNC(=O)Cn1cc2c(n1)CCCCC2 3.37%
CC(C(=O)O)N1C(=O)c2cccc3cccc1c23 (centres undefined) -0.13%
CCOC(=O)c1cc2sccc2n1Cc1ccc(C#N)cc1 8.71%
COc1ccc(-c2noc(-c3cccc(OC)c3OC)n2)cc1OC 21.6%
CCS(=O)(=O)N1CCCC(C(=O)NCc2ccc(C)cc2)C1 (centres undefined) 13.3%
COCCN(CC(=O)Nc1ccccc1C)S(=O)(=O)c1ccc(S(=O)(=O)N2CCCC2)cc1 10.3%
COC(=O)c1oc2ccc(Br)cc2c1NC(C)=O 11.8%
O=C(O)C1CC(=O)N(Cc2cccnc2)C1 (centres undefined) 15.1%
COC(=O)c1ccc(CN(c2ccccc2OC)S(=O)(=O)c2cccs2)o1 -0.725%
COc1ccc(CCNC(=O)CCn2c(=O)oc3ccccc32)cc1OC 6.83%
O=C(O)c1cccc2c1C(=O)N(C1CCCCC1)C2 16.2%
CCOC(=O)N1CCN(CC(=O)c2ccc3c(c2)CCN3)CC1 22.3%
COc1ccc(-c2nc3n(c2Br)CCC3)cc1 7.42%
COC(=O)c1ccccc1NC(=O)CSc1ccccn1 -0.725%
Cc1ccn2cc(-c3nonc3C)cc2c1 17.2%
CCOc1cc2c(cc1OCC)C(C(=O)O)C(c1ccc(OC)c(O)c1)N(C)C2=O (centres undefined) 16.6%
COc1ccc(C2C(C(=O)N3CCN(c4ccc(OC)cc4)CC3)c3ccccc3C(=O)N2C)cc1 (centres undefined) 8.23%
COc1ccccc1-c1nnc(SCC(=O)Nc2ccccc2)o1 4.25%
CCn1cc(C(=O)NCc2ccc(OC)cc2OC)c(=O)c2ccc(C)nc21 -3.58%
O=C(Cn1cnc2c(nnn2-c2ccccc2)c1=O)N1CCC(Cc2ccccc2)CC1 12.9%
Clc1ccc(CSc2nnc([C@@H]3CCCN3)o2)cc1 13.7%
Cc1ccc(C)c(N2CCN(C(=O)CCc3nc4ccccc4[nH]3)CC2)c1 18.5%
COC(=O)[C@H](C)NC(=O)Nc1ccc(OC(F)(F)F)cc1 4.04%
c1ccc(-c2cc(-c3nnc4sc(-c5ccccn5)nn34)[nH]n2)cc1 8.74%
CCOC(=O)c1cccc(NC(=O)CCc2c(C)nc3ncnn3c2C)c1 1.8%
O=c1c2ccccc2nc(CSc2nnnn2-c2ccccc2)n1-c1ccccc1 16.5%
O=C(CSc1nnc(-c2cccs2)n1-c1ccccc1)N1CCN(C(=O)c2ccco2)CC1 13.8%
COc1ccccc1N1CCN(c2nc3ccccc3n3nnnc23)CC1 -4.06%
O=C(NCCc1ccccn1)c1ccc(COc2ccccc2)o1 13.5%
CCCCn1c(SCc2ncc(-c3ccccc3)o2)nc2cc(S(N)(=O)=O)ccc21 20.9%
COc1ccc(OC)c(Nc2nc(-c3ccc(O)c(O)c3)cs2)c1 15.1%
COc1ccc(-c2[nH]nc3c2C(c2ccncc2)C(C#N)=C(N)O3)cc1 (centres undefined) 0.015%
CCCN1CC=C2C(C#N)=C(N)C(C#N)(C#N)C(c3cc(OC)ccc3OC)C2C1 (centres undefined) -5.21%
